Reference: PubChem BioAssay AID1665 (Sanford-Burnham Center for Chemical Genomics, 2009)
Out of some 190,000 compounds screened, about 590 (0.31%) were called active.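 The calls were made as follows: active = nuclear translocation activity above 50% at 5 µM, with a well cell count of 50 or more; inconclusive = wells under 50 cells across six images, flagged as toxic; inactive = the rest.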 Many of the other results were omitted from the sample, so actives are more common in it than they were.

assay: beta-catenin nuclear localization change in HeLa – imaging, HeLa cells, immunofluorescence, high-content, primary screen (AID 1665); settings: at 5 µM; cell count: HeLa beta-catenin nuclear translocation, measured here: cell count, cytotoxicity flag; nuclear translocation activity: stronger effect = higher value;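 as to nuclear translocation activity: per-cell ratio of nuclear to cytoplasmic median beta-catenin stain intensity; plate controls were DMSO negative control for no effect and GSK-3 inhibitor IX positive control for full effect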
Method in brief: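 Test system: human HeLa cells, endogenous beta-catenin. Times: 24 h compound exposure, 37°C. Measured by: beta-catenin immunofluorescence imaging with DAPI.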

| SMILES | cell count | nuclear translocation activity |
| --- | --- | --- |
| Cc1cc(CO)nn1-c1ccc([N+](=O)[O-])cc1 | 1190 cells | -2.5% (inactive) |
| COc1ccc(Nc2oc(-c3ccccc3Cl)nc2C#N)cc1 | 210 cells | 156% (active) |
| COc1cc(NC(=O)c2ccc(CNc3c(N4CCCC4)c(=O)c3=O)cc2)cc(OC)c1OC | 1340 cells | -0.2% (inactive) |
| Oc1c(C=Nc2cccc3nsnc23)ccc2ccccc12 | 317 cells | 154% (active) |
| CCOc1cc(/C=C(\C#N)c2nc(-c3cccs3)c(NC(C)=O)s2)ccc1O | 77 cells | 68.9% (active) |
| CCCC(=O)Nc1ccc2c(c1)nc(CCNC(=O)c1ccco1)n2C | 1400 cells | -1.3% (inactive) |
| Cc1ccc(N2NC(=O)/C(=C/C=C/c3ccco3)C2=O)cc1C | 1100 cells | 1.3% (inactive) |
| Cc1cc(C)nc(SCc2cn3c(C)cc(C)nc3n2)n1 | 1340 cells | -0.4% (inactive) |
| Oc1ccc2ccccc2c1C=Nc1ccccc1 | 1230 cells | 1.3% (inactive) |
| Cc1ccc(/C=N/NC(=O)CSc2ccccn2)o1 | 1300 cells | 0.7% (inactive) |
| Cc1ccc(C(=O)NNC(=O)c2cc3cc4ccccc4nc3s2)cc1 | 719 cells | 80.3% (active) |
| COc1ccc(C(C(=O)NC(C)(C)C)N(C(=O)Cn2nnc3ccccc32)c2ccc(C(C)=O)cc2)cc1O (stereo unspecified) | 1370 cells | -1% (inactive) |
| O=C(NNC(=S)Nc1ccc(F)cc1)[C@H]1C[C@@H]1c1ccccc1 | 1360 cells | -0.2% (inactive) |
| Cc1ccc(NC(=O)/C(=C\c2ccccc2)NC(=O)c2ccco2)cc1 | 1370 cells | 0.2% (inactive) |
| Cc1noc(C)c1C(=O)OCC(=O)N1CCN(S(=O)(=O)c2ccc3ccccc3c2)CC1 | 1300 cells | 0.1% (inactive) |
| CCCCCCCCCCCCN1C(=O)CSC1c1cccnc1 (stereo unspecified) | 1170 cells | -0.9% (inactive) |
| CCc1cccc(CC)c1NC(=S)Nc1ccc2cn[nH]c2c1 | 1270 cells | 0.8% (inactive) |
| CCOc1ccccc1NC(=O)CCc1ccc(C)o1 | 1160 cells | -2% (inactive) |
| O=C(O)/C=C/c1ccc2c(c1)OCCO2 | 1430 cells | -1.2% (inactive) |
| CCCC(=O)Nc1nc2ccc(NC(=O)c3c(F)c(F)c(OC)c(F)c3F)cc2s1 | 260 cells | 57.6% (active) |
| Cc1cc(C(=O)N/N=C/c2ccccc2[N+](=O)[O-])c(C)o1 | 1070 cells | -0.2% (inactive) |
| Cc1cc(=O)oc2cc(OCC3CC(c4ccccc4Cl)=NO3)ccc12 (stereo unspecified) | 228 cells | 168% (active) |

| SMILES | cell count | nuclear translocation activity |
| --- | --- | --- |
| CCOc1cccc(-n2nnnc2-c2ccc(OC)cc2)c1 | 184 cells | 63.9% (active) |
| O=C(Nc1ccc(S(=O)(=O)N2CCOCC2)cc1)c1ccc2ncsc2c1 | 1420 cells | -1.2% (inactive) |
| COc1ccc(S(=O)(=O)N(CC(=O)N/N=C/c2ccccc2C(=O)O)c2ccccc2OC)cc1 | 1300 cells | -0.3% (inactive) |
| Cc1ccc(-c2nc3ccccc3[nH]c2=O)cc1 | 1310 cells | 2.5% (inactive) |
| O=C(COC(=O)c1cc(S(=O)(=O)N2CCCCC2)ccc1Cl)NCc1ccco1 | 1080 cells | -1.5% (inactive) |
| C=CCNC(=S)N1CCc2[nH]c3ccccc3c2C1 | 1340 cells | 0.9% (inactive) |
| O=[N+]([O-])/C=C1\CCCCCN1 | 1320 cells | 0% (inactive) |
| O=C(Nc1cccnc1)c1cc([N+](=O)[O-])ccc1Cl | 1370 cells | -0.7% (inactive) |
| CC(=O)NNC(=O)c1csc(Cc2c(Cl)sc3ccc(Cl)cc23)n1 | 1250 cells | -0.8% (inactive) |
| COc1cc(OC)cc(/C(N)=N/O)c1 | 1310 cells | 0.5% (inactive) |
| C=CCOC(=O)C1=C(C)NC(SCC(=O)OCC)=C(C#N)C1c1ccc(C)cc1 (stereo unspecified) | 1350 cells | 0.1% (inactive) |
| CCc1ccccc1NC(=O)CSc1nnc(CCNC(=O)OC(C)(C)C)o1 | 1310 cells | 1% (inactive) |
| Cc1ccc(OCC(=O)N/N=C\c2ccco2)c(C)c1 | 1340 cells | -1.4% (inactive) |
| Nc1nnnn1/N=C/c1cc([N+](=O)[O-])ccc1O | 1250 cells | 2.2% (inactive) |
| CCOC(=O)C1CCN(c2c(Nc3cc(C)cc(C)c3)c(=O)c2=O)CC1 | 1340 cells | 0.9% (inactive) |
| Cc1cc(=O)[nH]c(N/N=C/c2ccc3c(c2)OCCO3)n1 | 1320 cells | -0.5% (inactive) |
| CCN1CCN(c2nc(Nc3cccc(F)c3)nc(N)c2[N+](=O)[O-])CC1 | 1210 cells | -1.4% (inactive) |
| Cc1[nH]n(-c2ccccc2)c(=O)c1N=Nc1ccccc1C(=O)N1CCCCC1 | 1360 cells | 0.5% (inactive) |
| Cc1c(C(=O)N/N=C/c2ccccc2)[nH]c2c([N+](=O)[O-])cccc12 | 474 cells | 69.8% (active) |
| O=C(O)C1CCN(C(=O)c2cc(F)cc3c2OCOC3)CC1 | 1200 cells | -2.6% (inactive) |
| COC(=O)c1c(C)oc(C)c1S(=O)(=O)Nc1ccc(C(C)C)cc1 | 1320 cells | -1.4% (inactive) |
| O=C(Nc1ccc(S(=O)(=O)Nc2nccs2)cc1)c1cccc(S(=O)(=O)N2CCOCC2)c1 | 1290 cells | 0.8% (inactive) |

| SMILES | cell count | nuclear translocation activity |
| --- | --- | --- |
| O=C(N/N=C/c1cccc2cccnc12)[C@H]1C[C@@H]1c1ccccc1 | 1300 cells | 2.9% (inactive) |
| COc1cc(/C=N\Nc2nc(-c3cccs3)c(NC(C)=O)s2)ccc1O | 1300 cells | 0.1% (inactive) |
| Nc1nonc1-c1nc2ccccc2n1Cc1ccc(F)cc1 | 778 cells | -0.5% (inactive) |
| Cc1ccc(/C=N/NC(=S)NC2CCCCC2)o1 | 1310 cells | -0.8% (inactive) |
| CSc1nc(N(C)NC(=O)c2cccc(C)c2)c2ccccc2n1 | 751 cells | 97.3% (active) |
| CCCC(=O)n1nc(-c2ccccc2)nc1N | 1050 cells | 0% (inactive) |
| C=CCSC(CC)(CC)C(N)=O | 1320 cells | 0.1% (inactive) |
| Cc1cc(=O)[nH]c2nnnn12 | 1080 cells | -1.2% (inactive) |
| O=[N+]([O-])c1ccc(N=Cc2c(O)ccc3ccccc23)cc1 | 1330 cells | 0.8% (inactive) |
| COC(=O)c1cc(NC(=O)c2ccco2)ccc1N1CCOCC1 | 1200 cells | -0.7% (inactive) |
| COc1ccc(CNC(=O)C2CC(c3ccc(C(F)(F)F)cc3)=NO2)cc1 (stereo unspecified) | 1110 cells | 2.2% (inactive) |
| Cc1cc(C)n(-c2nc(C(F)(F)F)nc3ccccc23)n1 | 998 cells | 0% (inactive) |
| O=C(NNC(=O)c1cc2c(s1)CCCC2)c1ccccc1 | 547 cells | -1.8% (inactive) |
| Cc1cc(=O)oc2cc(OCCC[n+]3ccccc3)ccc12 | 1370 cells | -1% (inactive) |
| Nc1ccc2nn(-c3ccc(Cl)cc3)nc2c1 | 1360 cells | 1% (inactive) |
| C/C(=N\NC(=O)c1cccnc1)c1ccc(-c2ccccc2)cc1 | 1160 cells | -0.7% (inactive) |
| C[C@@H](NC(=O)OC(C)(C)C)c1nnc(S(=O)(=O)Cc2ccccc2)o1 | 1360 cells | -0.8% (inactive) |
| CN(NC(=O)c1ccccc1)c1nc2ccccc2nc1C(F)(F)F | 965 cells | 6.3% (inactive) |
| Cc1ccc(C)c2[nH]c(=O)c(CN(Cc3cccnc3)C(=S)NCc3ccco3)cc12 | 1320 cells | -1.9% (inactive) |
| O=C(NCCN1CCN(Cc2ccccc2)CC1)c1cc2c(=O)[nH]c3ccccc3c2s1 | 1180 cells | -3.9% (inactive) |
| CCS(=O)(=O)c1cc([N+](=O)[O-])c(Sc2ccccc2N)s1 | 1180 cells | -2.4% (inactive) |
| Cc1cc(-c2n[nH]c(=S)n2/N=C/c2ccco2)n[nH]1 | 1280 cells | -0.9% (inactive) |

| SMILES | cell count | nuclear translocation activity |
| --- | --- | --- |
| Cn1nccc1NC(=O)Nc1ccc(OC(F)(F)F)cc1 | 1280 cells | 0.7% (inactive) |
| Cc1ccc2c(C)c(C(=O)N3CCC(N4CCC(C(=O)NC5CC5)CC4)CC3)oc2c1 | 1360 cells | 1.4% (inactive) |
| Cc1cc(C(=O)NNS(=O)(=O)c2ccccc2C(F)(F)F)nn1C(C)(C)C | 1120 cells | -2.9% (inactive) |
| COc1ccc(CNC(=O)C(Cc2ccccc2)n2cccc2)cc1 (stereo unspecified) | 1270 cells | -0.6% (inactive) |
| CCOc1cccc(C(=O)Nc2cccnc2)c1 | 1110 cells | -2.1% (inactive) |
| CC(C)(C)NC(=O)/C(=C/c1cccnc1)NC(=O)c1ccco1 | 1310 cells | -0.7% (inactive) |
| Cc1ccc(C(=O)Nc2nc(N)n(-c3ccccc3)n2)cc1 | 1180 cells | -1.1% (inactive) |
| Cc1cc(N/N=C\c2ccc(Br)cc2)nc(-n2nc(C)cc2C)n1 | 1430 cells | -1.3% (inactive) |
| Cc1nn(CC(=O)N/N=C/c2ccc(F)cc2)c(C)c1[N+](=O)[O-] | 1290 cells | 0.3% (inactive) |
| COc1cc2c(cc1OC)C(/C=C/c1ccco1)=NCC2 | 1310 cells | 2% (inactive) |
| O=[N+]([O-])c1cccc2ncccc12 | 1340 cells | -0.4% (inactive) |
| CC/C=C/C(=O)N1CC2(CC(c3cccc(NC(=O)CC)c3)=NO2)C[C@H]1C(N)=O (stereo partly specified) | 1030 cells | 0.6% (inactive) |
| Nc1nonc1-c1nc2ccccc2n1CCC(=O)O | 899 cells | -2% (inactive) |
| CCOC(=O)c1cc(NC(=O)c2cccnc2)cc(C(=O)OCC)c1 | 1120 cells | 0.3% (inactive) |
| COc1ccc2c(CC(=O)OCC(=O)NC(N)=O)coc2c1 | 1100 cells | -0.9% (inactive) |
| Cc1cnc(NC(=O)CSc2nnc(-c3ccc(Cl)cc3Cl)n2N)s1 | 1100 cells | -0.9% (inactive) |
| O=C(NC1CCCCC1)c1cc(C2CC2)on1 | 1290 cells | -0.2% (inactive) |
| COc1cccc(C2Nc3cccc4cccc(c34)N2)c1 | 1290 cells | -0.1% (inactive) |
| O=C(O)C(F)(F)C(NCc1ccccc1)c1ccccc1 (stereo unspecified) | 1280 cells | 0% (inactive) |
| Cc1nn2c(NCCN(C)C)c3c(nc2c1-c1ccccc1)CCC3 | 1430 cells | 0.3% (inactive) |
| COc1ccc(OCC(=O)NNC(=O)c2cccc(C)c2)cc1 | 1060 cells | -0.2% (inactive) |
| Cc1cc(Nc2ccc(Cl)cc2)nc(N2CCOCC2)n1 | 1280 cells | -0.7% (inactive) |
